Laboratory results as given in ChEMBL document CHEMBL5038579, “Structure-Guided Development of Potent Benzoylurea Inhibitors of BCL-XL and BCL-2” (J Med Chem, 2021).
Activity calls are given as the source filed them. The rule behind the calls is not given here.

Tests used:
[1] = Inhibition of GST tagged human/mouse chimeric MCL-1 using biotin-DLRPEIRIAQELRIZIGDEFNETYTRR as substrate incubated for 40 mins followed by substrate addition measured after 4 hrs by AlphaSCREEN assay
[2] = Inhibition of GST tagged human BCL-XL deltaC25 using biotin-DLRPEIRIAQELRIZIGDEFNETYTRR as substrate […] measured after 4 hrs by AlphaSCREEN assay
[3] = system: MEF; test: Cytotoxicity against MCL-1/BAX/BAK deficient MEF cells assessed as release of cytochrome c from mitochondria by FACS analysis; type: functional, cell-based; details: Mus musculus
Procedure, shortened: (§1)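 MEFs at 1.5 × 10⁵ cells/well in FMA medium with 1% FCS, 3 h rest, then compounds for 18 h (final DMSO 0.25%) beside a vehicle control. Cells permeabilized with 0.025% digitonin on ice for 5 min, then fixed in 1% paraformaldehyde. Stained with anti-cytochrome c (1:100) and a PE secondary in saponin buffer. FL2 read on 10 000 events for % cells with low cytochrome c. Four experiments; multiple unpaired t test (Holm−Sidak, α = 0.01).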

[4] = system: MEF; test: Cytotoxicity against MCL-1deficient MEF cells assessed as release of cytochrome c from mitochondria at 25 uM FACS analysis; type: functional; procedure, shortened: as §1
[5] = system: MEF; test: Cytotoxicity against wild type MEF cells assessed as release of cytochrome c from mitochondria FACS analysis; type: functional, cell-based; details: Mus musculus; procedure, shortened: as §1
[6] = system: MEF; test: Cytotoxicity against MCL deficient mouse embryonic fibroblast cells assessed as reduction in cell viability in presence of 1 % fetal calf serum measured after 24 hrs by propidium iodide staining based flow cytometric analysis; type: functional
Procedure, shortened: (§2)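 MEFs (WT, MCL-1−/−, MCL-1−/−/BAX−/−/BAK−/−) seeded at 1 × 10⁴ cells/well in FMA medium with 1% FCS, 24 h before dosing. Four-point dilutions: 0.168−0.00005 μM for ABT-737, 25−3.13 μM for others; final DMSO 0.2%, duplicate wells, 24 h. Cells stained with PI, flow cytometry on 1000 events. PI-negative fraction normalized to DMSO vehicle; EC₅₀ by nonlinear regression, mean ± SEM of three experiments.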

[7] = system: MEF; test: Cytotoxicity against MCL-1deficient MEF cells assessed as release of cytochrome c from mitochondria at 2.5 uM FACS analysis; type: functional, Mus musculus; procedure, shortened: as §1
[8] = Inhibition of human BCL-2 deltaC22 by surface plasmon resonance assay
Procedure, shortened: (§3)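 Biacore solution competition. Protein (10 nM) preincubated 2 h with compound (12.5−0.0001 μM, 10-step half-log series) in HEPES running buffer pH 7.4 with EDTA and 0.005% Tween 20. Injected over a CM5 chip carrying wild-type or inert mBIM BH3 peptide. IC₅₀ by nonlinear curve fit. GST tag removed from BCL-XL and MCL-1 before use.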

[9] = system: MEF; test: Cytotoxicity against MCL-1/BAX/BAK deficient mouse embryonic fibroblast cells assessed as reduction in cell viability in presence of 1 % fetal calf serum measured after 24 hrs propidium iodide staining based flow cytometric analysis; type: functional; procedure, shortened: as §2
[10] = Inhibition of human BCL-W deltaC23 C29S/A128E mutant by surface plasmon resonance assay; procedure, shortened: as §3
[11] = Inhibition of GST tagged human/mouse chimeric MCL-1 by surface plasmon resonance assay
[12] = Inhibition of GST tagged human BCL-XL deltaC25 by surface plasmon resonance assay
[13] = system: MEF; test: Cytotoxicity against wild type mouse embryonic fibroblast cells assessed as reduction in cell viability in presence of 1 % fetal calf serum measured after 24 hrs propidium iodide staining based flow cytometric analysis; type: functional; procedure, shortened: as §2
[14] = Inhibition of mouse A1 deltaC20 P10K/C113S mutant by surface plasmon resonance assay; procedure, shortened: as §3
[15] = system: COLO 205; test: Cytotoxicity against BCL-XL dependent human COLO205 cells assessed as reduction in cell viability measured after 48 hrs by CellTitre-Glo assay; type: functional, cell-based
Procedure, shortened: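 COLO205 cells (WT or BAK−/−/BAX−/−), kept in RPMI-1640 with 10% FCS, seeded at 3 × 10³ cells/well in medium with 10 or 1% FCS. Dosed one day later with six-point serial dilutions (0.0003−10 μM 1:8 for BH3 mimetics; 0.1−25 μM 1:3 for benzoylureas). Viability normalized to matched DMSO vehicle; EC₅₀ by curve fit.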

[16] = system: MEF; test: Cytotoxicity against mouse embryonic fibroblast cells assessed as reduction in cell viability in presence of 10 % fetal calf serum measured after 24 hrs propidium iodide staining based flow cytometric analysis; type: functional

| SMILES | IC50 [1] | IC50 [2] | IC50 [8] | IC50 [10] | IC50 [11] | IC50 [12] | IC50 [14] | further results |
| --- | --- | --- | --- | --- | --- | --- | --- | --- |
| Cc1ccc(CN(C(=O)NCCSCc2ccccc2)C(=O)c2ccc(-c3ccccc3)cc2)cc1 | > 100 µM | > 100 µM |  |  |  |  |  |  |
| CCCN(C(=O)N[C@@H](CSCc1ccccc1)C(=O)O)C(=O)c1ccc(-c2ccccc2)cc1 | 28 µM | 31 µM |  |  |  |  |  | Activity [3]: inactive; Activity ([4]; Mus musculus): inactive; Activity [5]: inactive; EC50 [6]: > 25 µM |
| CN(C)CC[C@H](CSc1ccccc1)Nc1ccc(S(=O)(=O)NC(=O)c2ccc(N3CCN(Cc4ccccc4-c4ccc(Cl)cc4)CC3)cc2)cc1[N+](=O)[O-] [ABT 737] | 40 µM | 0.004 µM | < 0.00025 µM | 0.012 µM | > 12.5 µM | < 0.00025 µM |  | Activity [7]: >90%; Activity [9]: inactive; EC50 [6]: 0.013 µM; Activity [13]: inactive |
| Cc1ccc(CN(C(=O)N[C@@H](CS(=O)(=O)Cc2ccccc2)C(=O)O)C(=O)c2ccc3c(c2)CCN(Cc2ccccc2-c2ccc(Cl)cc2)C3)cc1 | 5.3 µM | 0.17 µM | 0.066 µM | > 12.5 µM | > 12.5 µM | 0.133 µM | > 12.5 µM |  |
| Cc1ccc(CN(C(=O)N[C@@H](CS(=O)(=O)CC2CCCCC2)C(=O)O)C(=O)c2ccc(-c3ccccc3)cc2)cc1 | 10 µM | 0.46 µM | > 12.5 µM | > 12.5 µM | > 12.5 µM | 0.62 µM | > 12.5 µM |  |
| Cc1ccc(CN(C(=O)N[C@@H](CS(=O)(=O)CC2CCCCC2)C(=O)O)C(=O)c2ccc3c(c2)CCN(Cc2ccccc2-c2ccc(Cl)cc2)C3)cc1 | 1.8 µM | 0.04 µM | 0.018 µM | 6.8 µM | > 12.5 µM | 0.041 µM | 4.6 µM | Activity [3]: inactive; Activity [4]: 30%; Activity [5]: inactive; Activity [9]: inactive; Activity [15]: inactive; EC50 [6]: 19.2 µM; Activity [16]: inactive; Activity [13]: inactive |
| Cc1ccc(CN(C(=O)N[C@@H](CS(=O)(=O)CC23CC4CC(CC(C4)C2)C3)C(=O)O)C(=O)c2ccc3c(c2)CCN(Cc2ccccc2-c2ccc(Cl)cc2)C3)cc1 | 1.8 µM | 0.04 µM | 0.107 µM | > 12.5 µM | > 12.5 µM | 0.044 µM | 5.9 µM |  |
| Cc1ccc(CN(C(=O)N[C@@H](CSCc2ccccc2)C(=O)O)C(=O)c2ccc(-c3cccc(-c4ccccc4-c4ccc(Cl)cc4)c3)cc2)cc1 | 1.5 µM | 0.24 µM |  |  |  |  |  |  |
| Cc1ccc(CN(C(=O)N[C@@H](CSCc2ccccc2)C(=O)O)C(=O)c2ccc3c(c2)CCN(Cc2ccccc2-c2ccc(Cl)cc2)C3)cc1 | 2 µM | 0.21 µM | 0.152 µM | 10 µM | > 12.5 µM | 0.24 µM | 4.6 µM |  |
| Cc1ccc(CN(C(=O)N[C@@H](CS(=O)(=O)CC23CC4CC(CC(C4)C2)C3)C(=O)O)C(=O)c2ccc(-c3ccccc3)cc2)cc1 | 6.1 µM | 0.19 µM | 9.4 µM | > 12.5 µM | > 12.5 µM | 0.42 µM | 6.8 µM |  |

More lines, main results first:

| IC50 [1] | IC50 [2] | IC50 [8] | IC50 [10] | IC50 [11] | IC50 [12] | IC50 [14] | SMILES | further results |
| --- | --- | --- | --- | --- | --- | --- | --- | --- |
| 11.8 µM | 0.38 µM |  |  |  |  |  | Cc1ccc(CN(C(=O)N[C@@H](COCc2ccccc2)C(=O)O)C(=O)c2ccc(-c3ccccc3)cc2)cc1 |  |
| 7.7 µM | 0.51 µM |  |  |  |  |  | Cc1ccc(CN(C(=O)N[C@@H](CSCc2ccccc2)C(=O)O)C(=O)c2ccc(-c3ccccc3)cc2)cc1 |  |
| 8 µM | 1.09 µM |  |  |  |  |  | Cc1ccc(CN(C(=O)N[C@@H](CCCc2ccccc2)C(=O)O)C(=O)c2ccc(-c3ccccc3)cc2)cc1 |  |
| 44 µM | 13.1 µM |  |  |  |  |  | CSC[C@H](NC(=O)N(Cc1ccc(C)cc1)C(=O)c1ccc(-c2ccccc2)cc1)C(=O)O |  |
| 11.6 µM | 0.59 µM | > 12.5 µM | > 12.5 µM | > 12.5 µM | 1.8 µM | > 12.5 µM | Cc1ccc(CN(C(=O)N[C@@H](CS(=O)(=O)Cc2ccccc2)C(=O)O)C(=O)c2ccc(-c3ccccc3)cc2)cc1 |  |
| > 100 µM | > 100 µM |  |  |  |  |  | COC(=O)[C@H](CSCc1ccccc1)NC(=O)N(Cc1ccc(C)cc1)C(=O)c1ccc(-c2ccccc2)cc1 |  |
